According to ChEMBL document CHEMBL4513216, “Probing the Open Global Health Chemical Diversity Library for Multistage-Active Starting Points for Next-Generation Antimalarials” (ACS Infect Dis, 2020):

Assay: Toxicity liver stage against HepG2, at 10uM
Type: cell-based
Parameters: test concentration 10 uM, cell line HepG2-A16-CD81EGFP
Conditions: human, HepG2-A16-CD81EGFP cells; read-out: INHIBITION
In short: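 Uninfected HepG2-A16-CD81EGFP cells, 3 × 10^3 per well, 1536-well, plated on prespotted compound at 10 μM final, parasite-free screening media added to match infected plates; puromycin 10 μM positive, DMSO 0.5% negative; run in parallel with 48 h PbLuc assay at 37 °C, 5% CO2; viability by CellTiter-Glo luminescence, normalized to controls.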

In order of rising cytotoxicity at 10 µM:
1. Cc1csc(CN2CCC[C@]3(C[C@@H](OCC4CC4)CO3)C2)n1  -134%
2. O=C(c1cccc2ccnn12)N1CCCC1Cn1cccn1 (stereo not given)  -126%
3. Cc1ccc(C(=O)N2CC[C@]3(C[C@@H](OCc4ccccn4)CO3)C2)nc1  -74.6%
4. c1cc(CN2CCCn3cnc(COCC4CC4)c3C2)co1  -74.2%
5. CN(Cc1ccco1)[C@@H]1CN(Cc2nccn2C)[C@@H]2CCCO[C@H]12  -67.9%
6. Cc1cc(CN2CCCC(Cn3cncn3)C2)on1 (stereo not given)  -25.2%
7. CCc1nc2ccccc2c(=O)n1CC1(O)CCN(C(=O)C(C)C)CC1  -24.3%
8. O=C(c1ccno1)N1CCCC(c2ncncc2-c2ccncc2)C1 (stereo not given)  -19.9%
9. Cc1nc(CNCC2CCCN(C(=O)OC(C)(C)C)C2)cs1 (stereo not given)  -18.2%
10. O=S(=O)(NCCn1cc(C2CCCNC2)nn1)c1ccc(Cl)cc1 (stereo not given)  -17.1%
11. Cc1n[nH]c(C2CN(CCc3cccs3)CCO2)n1 (stereo not given)  -15.8%
12. COc1cccc(N2CCN(C(=O)CN(C)c3cnccn3)CC2)c1  -15.2%
13. O=C1CCC(=O)N1c1nn(Cc2ccccc2)cc1Cl  -14.4%
14. CNc1ncc(CN(C)Cc2cc(O)c3cc(C)cc(C)c3n2)cn1  -13.9%
15. CC(=O)NC1CCCN(Cc2csc(-c3ncccn3)n2)C1 (stereo not given)  -13.1%
16. CC(C)Oc1cccc(Cc2nc3c([nH]2)CCCNC3=O)c1  -12.9%
17. Cc1occc1C(=O)N1CCCS1(=O)=O  -11%
18. CC(C)C1CN(Cc2nccn2C(C)C)CCC(=O)N1CC1CC1 (stereo not given)  -11%
19. Cc1occc1C(=O)N1CCOC2(CCCC2)C1  -10.9%
20. CN(C(=O)c1ccn(C)n1)[C@@H]1CCC[C@@H](Oc2ccccc2)[C@@H]1O  -10.3%
21. CSCc1cc(F)ccc1CNCc1cccnc1  -9.84%
22. CC(C)Nc1nc2c(s1)C(=O)CN(C)C2  -9.77%
23. CN1CCN(c2cc(CNC(=O)c3cnccn3)ccn2)CC1  -8.92%
24. c1ccc(-c2nc(CNC3CCc4ncnn4C3)co2)cc1 (stereo not given)  -8.6%
25. Cc1nn(C)c(C)c1C1CCCN1C(=O)c1cnc2n[nH]c(C)c2c1 (stereo not given)  -8.38%
26. COc1cc(CN2C[C@H](OC)[C@]3(CCCO3)C2)ccc1F  -7.61%
27. CCCc1n[nH]c(C2CN(C(=O)c3ccnc(C4CC4)n3)CCO2)n1 (stereo not given)  -7.49%
28. Cc1ccc(C(C(=O)NC(C)(C)CN2CCCC2)N(C)C)cc1 (stereo not given)  -6.93%
29. Cc1ccccc1S(=O)(=O)NC(=O)C1(c2ccccc2)CCC1  -6.9%
30. CC(C)N1CCC(Cc2cncc(-c3cc(F)ccc3C(=O)O)n2)C1 (stereo not given)  -6.88%
31. CC(C)(C)OC(=O)N1CCC(C(=O)NC2CCS(=O)(=O)C2)CC1 (stereo not given)  -6.81%
32. Cc1nc(C)c(C(=O)N2CCCc3c(F)cccc32)o1  -6.75%
33. CN(Cc1cnn(C)c1)S(=O)(=O)N1CCc2ccccc2C1  -6.47%
34. Cc1noc(C)c1CN(C)c1ncnc2ccccc12  -6.4%
35. O=C(c1cn(Cc2ccc(Cl)cc2)nn1)N1CCCO1  -6.01%
36. OC1CCCN(Cc2c(-c3ccco3)[nH]c3ncccc23)C1 (stereo not given)  -5.87%
37. COc1ccc(-c2cc(CN)nc3ccnn23)cc1  -5.75%
38. CC(CO)(CO)NC(=O)C1CCC(=O)N(Cc2ccc(Cl)cc2)C1 (stereo not given)  -4.71%
39. O=C(c1ccncc1)N1CCCC(c2cc(C(F)F)n3ncnc3n2)C1 (stereo not given)  -4.45%
40. Cn1ncc2c1CCCC2NCc1ccc(Br)s1 (stereo not given)  -4.41%
41. CNC(=O)[C@@H](c1ccccc1OC)N1CCC[C@H]1C(=O)NC1CC1  -4.39%
42. CC(NC(=O)CCc1cccs1)c1nnc2n1CCC2 (stereo not given)  -4.22%
43. Oc1nc(N2CCOCC2)nc2c1CCN(Cc1ccccc1)CC2  -4.03%
44. Cc1nc(CN2CCN(C(C)C(=O)NC3CCCC3)CC2)cs1 (stereo not given)  -3.9%
45. Cc1ccc(N2CCCN(C(=O)CC3CCCO3)CC2)nn1 (stereo not given)  -3.68%
46. OCC1(Cc2ccc(F)cc2F)CCCN(Cc2ccncc2)C1 (stereo not given)  -3.44%
47. Cc1cccc(CN2CCO[C@@H]3CC(COc4ccccn4)C[C@H]32)n1 (stereo not given in full)  -3.31%
48. COCCc1noc(CN2CCC(c3ccccc3C(=O)O)C2)n1 (stereo not given)  -3.03%
49. O=C(NCC1CC1)[C@H]1C[C@H]2OCC[C@H]2N(Cc2ccoc2)C1  -3.01%
50. Cc1nn(CCC(=O)NC(C(=O)O)c2c(C)n[nH]c2C)c(C)c1C (stereo not given)  -2.72%
51. CC(C)N(C)C(=O)c1ccc(Cl)c(NC(=O)CCN2C(=O)CCC2=O)c1  -2.63%
52. Cc1ccc(C(=O)N2C[C@@H](OCc3cccnc3)[C@H]3OCCC[C@@H]32)o1  -2.52%
53. CCn1ncc2c1CCCC2NCc1cscn1 (stereo not given)  -2.42%
54. CC(C)(C)C(=O)NCCC1CN(Cc2ccccc2F)CCO1 (stereo not given)  -2.05%
55. CCc1nc(C2CCCN2C(=O)CCNS(C)(=O)=O)no1 (stereo not given)  -1.77%
56. O=S(=O)(CCCc1ccccc1)Cc1nnnn1C1CC1  -1.01%
57. COc1ccc2c(c1)OCC(Cc1cc(C(=O)N3CCCC3)ccn1)C2 (stereo not given)  -0.675%
58. Cn1ncc2c(=O)[nH]c(N3CCCC3c3cccs3)nc21 (stereo not given)  -0.53%
59. CC(C)CC(=O)N1CC(=O)c2sc(NCCc3ccccc3)nc2C1  -0.501%
60. Cc1[nH]c2c(C)ccc(C)c2c1CC(=O)NC1CCCNC1=O (stereo not given)  -0.274%
61. CCc1cc(N2CCC(N[C@@H]3CS(=O)(=O)C[C@H]3O)CC2)nc(N(C)C)n1  -0.157%
62. Cc1[nH]ncc1C(=O)N1CCN(CC(O)C(C)(C)C)CC1 (stereo not given)  -0.00964%
63. COc1ccc(-c2ccc(C(=O)NCCCC(N)=O)c(F)c2)c(F)c1  0.393%
64. CCOc1ccc(C(=O)n2cccn2)cc1  0.45%
65. CNC(=O)C(C)(C)CNC(=O)Nc1ccc(C)cn1  0.973%
66. Cc1nc(CNCc2ccc(OC34CCCN(CC3)C4)cc2)n[nH]1 (stereo not given)  1.01%
67. Cn1ccnc1CN1CCOC(C)(C(=O)N2CCOCC2)C1 (stereo not given)  1.27%
68. CSc1cccc(CN2CCC(CCC(=O)NC3CC3)CC2)c1  1.28%
69. O=C(NC1CCC(O)CC1)c1ccc2nc(-c3ccc(F)cc3)cn2c1 (stereo not given)  1.31%
70. O=C(CC1NC(N2CCc3ccccc32)=NC1=O)Nc1ccc(Cl)cc1 (stereo not given)  1.54%
71. Cc1cc2nc(CO[C@H]3CN(C4CCC4)C[C@H]3F)[nH]c2cc1C  1.56%
72. C[C@@H]1CN(C(=O)c2ccsc2)C[C@]12CCN(c1ccsc1)C2=O  1.88%
73. CN(C)CCO[C@@H]1CC[C@H]2[C@H]1OCCN2C(=O)c1ccccc1F  2.25%
74. Cn1cc(CC(=O)N2CCOC(c3nc(C(C)(C)C)n[nH]3)C2)cn1 (stereo not given)  2.4%
75. Cc1oncc1C(=O)NCc1cc(=O)n2c(n1)CN(C(C)C)CCC2  2.45%
76. CC(=O)N1CCOC[C@H](Oc2ccc(C(F)(F)F)cc2)C1  2.65%
77. COc1cc(N2CCN(Cc3ccc(C)o3)C(CCO)C2)nc(N)n1 (stereo not given)  2.8%
78. O=C(NCc1nncn1C1CCCCC1)C1COc2ccccc2O1 (stereo not given)  2.83%
79. Cc1ncsc1-c1nnc(C2CCN(Cc3ccc(F)cc3)CC2)o1  3.52%
80. Cc1ccc(N2C[C@@H]3OCCN(CC4CC4)[C@@H]3C2)nn1  3.59%
81. N#CCSCCCN1CCCC(C(=O)N2CCCCCC2)C1 (stereo not given)  4.01%
82. CNC(=O)C1(c2cnccn2)CCCN1C(=O)Cc1ccsc1 (stereo not given)  4.12%
83. Cc1cc(OCCC(=O)NCc2ccc(F)cc2)nnc1C  4.4%
84. Cc1cc(NC(=O)N(C)CCN2CCN(c3ccccc3)CC2)on1  4.79%
85. CSc1ccc(CNCCS(=O)(=O)N2CCOCC2)cc1  4.83%
86. CCOC[C@@H]1CCC[C@]12CN(S(=O)(=O)c1cn(C)cn1)CCO2  5.7%
87. CC(=O)N1CCc2[nH]cnc2C12CCN(C(=O)CCn1cccn1)CC2  5.71%
88. CCNC(=O)[C@@H]1C[C@H](N)CN1Cc1ccc2cccc(Cl)c2n1  5.91%
89. COCC1CN(C(=O)c2ccoc2C)Cc2nccn2C1 (stereo not given)  6.1%
90. O=C(NCC[S+]([O-])Cc1ccccc1)c1ccc2[nH]c(=O)[nH]c2c1 (stereo not given)  6.11%
91. CC(C)Nc1nc(N2CCCC2)nc2c1CCN(S(C)(=O)=O)CC2  6.43%
92. Fc1ccc(CCN2CCC(c3nnc(-c4cccnc4)o3)CC2)cc1  6.59%
93. O=C(c1ccc2cccc(F)c2n1)N1CCN(CCn2cncn2)CC1  7.02%
94. CCCc1cc(CNC2CCN(c3nc(C)cc(C)n3)CC2)on1  7.51%
95. Cc1ccc(OC2CCN(S(=O)(=O)N(C)C)CC2)nc1  7.68%
96. CC(Nc1ccc2c(c1)CCC2)c1nc(C2CC2)no1 (stereo not given)  7.92%
97. O=C(O)[C@@H]1CN(C(=O)CCc2ccccn2)C[C@H]1c1ccccc1  7.96%
98. O=C(NCCN1CCCC(CO)C1)c1ccc2scnc2c1 (stereo not given)  8.61%
99. CCc1oc(C(=O)N2CCCC(c3nnn[nH]3)C2)cc1C (stereo not given)  9.09%
100. CN1CC(C(=O)N2CCC(Oc3ccccc3Cl)CC2)CC1=O (stereo not given)  9.99%
101. CCN(CC)S(=O)(=O)CCNC(=O)N(C)C(C)c1ccccn1 (stereo not given)  10.6%
102. Cc1cc(C(=O)N2CCN(Cn3cc(Cl)cn3)CC2)c(C)o1  10.9%
103. O=C1NCCCCC1SCc1coc(-c2ccccc2)n1 (stereo not given)  11.6%
104. NC(=O)NC(=O)CN1CCN(CC2CC2)c2ccccc21  11.7%
105. Cc1cc(C)c(NC(=O)Nc2cnn(CC(O)CN(C)C)c2)c(C)c1 (stereo not given)  12.5%
106. CCOCc1ccc(CNc2nc(OC)ncc2Cl)cc1  13.2%
107. CN(C)c1ccc(C(=O)N(Cc2ccncc2)CC2CCCO2)nn1 (stereo not given)  14.2%
108. CCCC(NC(=O)c1cscc1C)c1nnn[nH]1 (stereo not given)  19.5%
109. Cc1cc(NCCNc2cccnc2)nc(-c2ccccc2O)n1  47.9%
110. CS(=O)(=O)CCNC(=O)Nc1ccc(Cl)cc1-n1cccc1  48.2%
